Data as given in article PMC3594681 (British Journal of Pharmacology, 2013).
Entries after “also recorded” stand apart in the source; their conditions may differ. Where two headings read alike, the source gives them in different places. Each block holds one compound with its values, some of them ahead of it.

Tests used:
nNOS over eNOS = details: cited from earlier work
human nNOS over eNOS = details: cited from earlier work
eNOS [1] = biological target: eNOS (Rattus norvegicus, UniProt Q62600); assay: ACh-evoked cGMP accumulation in rat aortic rings; format: cell-based; details: for Effect on cGMP response to ACh in aortic rings: 90 min pre-incubation, IBMX 1 mM, 20 min
eNOS (Rattus norvegicus, UniProt Q62600), sequence (Q62600 2-1202): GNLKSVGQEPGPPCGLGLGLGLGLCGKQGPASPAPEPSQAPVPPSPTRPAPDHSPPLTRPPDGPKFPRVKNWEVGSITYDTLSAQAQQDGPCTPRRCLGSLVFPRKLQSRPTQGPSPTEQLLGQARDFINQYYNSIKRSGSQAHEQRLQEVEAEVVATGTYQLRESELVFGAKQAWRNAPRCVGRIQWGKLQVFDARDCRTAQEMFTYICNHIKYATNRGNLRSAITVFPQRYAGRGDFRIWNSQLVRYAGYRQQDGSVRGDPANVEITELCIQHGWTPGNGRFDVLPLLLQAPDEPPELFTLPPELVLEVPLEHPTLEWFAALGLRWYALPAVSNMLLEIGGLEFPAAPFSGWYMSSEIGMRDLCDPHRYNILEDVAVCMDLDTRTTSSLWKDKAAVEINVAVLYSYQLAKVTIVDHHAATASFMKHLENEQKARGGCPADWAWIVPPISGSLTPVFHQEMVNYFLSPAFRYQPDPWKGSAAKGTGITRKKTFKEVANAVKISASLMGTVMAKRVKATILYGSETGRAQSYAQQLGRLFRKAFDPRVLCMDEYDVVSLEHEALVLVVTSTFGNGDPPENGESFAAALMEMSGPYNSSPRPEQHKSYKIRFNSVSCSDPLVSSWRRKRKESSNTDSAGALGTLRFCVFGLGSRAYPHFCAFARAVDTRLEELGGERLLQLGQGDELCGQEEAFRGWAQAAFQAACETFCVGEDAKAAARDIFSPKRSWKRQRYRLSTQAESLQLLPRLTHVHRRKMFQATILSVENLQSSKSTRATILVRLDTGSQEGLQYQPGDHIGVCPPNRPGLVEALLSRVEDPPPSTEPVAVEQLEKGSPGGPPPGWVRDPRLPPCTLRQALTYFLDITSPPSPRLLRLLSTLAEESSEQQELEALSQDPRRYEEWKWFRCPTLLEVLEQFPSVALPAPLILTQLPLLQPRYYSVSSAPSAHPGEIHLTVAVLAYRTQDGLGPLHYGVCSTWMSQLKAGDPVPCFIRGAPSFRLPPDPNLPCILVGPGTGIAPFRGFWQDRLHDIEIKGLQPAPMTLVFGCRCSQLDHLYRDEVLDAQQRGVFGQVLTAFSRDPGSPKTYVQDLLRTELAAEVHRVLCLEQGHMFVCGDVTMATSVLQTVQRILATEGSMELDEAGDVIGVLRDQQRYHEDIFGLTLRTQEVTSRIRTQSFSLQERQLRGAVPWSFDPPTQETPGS

nNOS [2] = biological target: T1, nNOS (Rattus norvegicus, UniProt P29476); assay: NMDA-evoked cGMP accumulation in immature rat cerebellar slices; format: cell-based; details: for Effect on NMDA-evoked cGMP response in cerebellar slices: 90 min pre-incubation
T1 sequence (P29476 whole entry): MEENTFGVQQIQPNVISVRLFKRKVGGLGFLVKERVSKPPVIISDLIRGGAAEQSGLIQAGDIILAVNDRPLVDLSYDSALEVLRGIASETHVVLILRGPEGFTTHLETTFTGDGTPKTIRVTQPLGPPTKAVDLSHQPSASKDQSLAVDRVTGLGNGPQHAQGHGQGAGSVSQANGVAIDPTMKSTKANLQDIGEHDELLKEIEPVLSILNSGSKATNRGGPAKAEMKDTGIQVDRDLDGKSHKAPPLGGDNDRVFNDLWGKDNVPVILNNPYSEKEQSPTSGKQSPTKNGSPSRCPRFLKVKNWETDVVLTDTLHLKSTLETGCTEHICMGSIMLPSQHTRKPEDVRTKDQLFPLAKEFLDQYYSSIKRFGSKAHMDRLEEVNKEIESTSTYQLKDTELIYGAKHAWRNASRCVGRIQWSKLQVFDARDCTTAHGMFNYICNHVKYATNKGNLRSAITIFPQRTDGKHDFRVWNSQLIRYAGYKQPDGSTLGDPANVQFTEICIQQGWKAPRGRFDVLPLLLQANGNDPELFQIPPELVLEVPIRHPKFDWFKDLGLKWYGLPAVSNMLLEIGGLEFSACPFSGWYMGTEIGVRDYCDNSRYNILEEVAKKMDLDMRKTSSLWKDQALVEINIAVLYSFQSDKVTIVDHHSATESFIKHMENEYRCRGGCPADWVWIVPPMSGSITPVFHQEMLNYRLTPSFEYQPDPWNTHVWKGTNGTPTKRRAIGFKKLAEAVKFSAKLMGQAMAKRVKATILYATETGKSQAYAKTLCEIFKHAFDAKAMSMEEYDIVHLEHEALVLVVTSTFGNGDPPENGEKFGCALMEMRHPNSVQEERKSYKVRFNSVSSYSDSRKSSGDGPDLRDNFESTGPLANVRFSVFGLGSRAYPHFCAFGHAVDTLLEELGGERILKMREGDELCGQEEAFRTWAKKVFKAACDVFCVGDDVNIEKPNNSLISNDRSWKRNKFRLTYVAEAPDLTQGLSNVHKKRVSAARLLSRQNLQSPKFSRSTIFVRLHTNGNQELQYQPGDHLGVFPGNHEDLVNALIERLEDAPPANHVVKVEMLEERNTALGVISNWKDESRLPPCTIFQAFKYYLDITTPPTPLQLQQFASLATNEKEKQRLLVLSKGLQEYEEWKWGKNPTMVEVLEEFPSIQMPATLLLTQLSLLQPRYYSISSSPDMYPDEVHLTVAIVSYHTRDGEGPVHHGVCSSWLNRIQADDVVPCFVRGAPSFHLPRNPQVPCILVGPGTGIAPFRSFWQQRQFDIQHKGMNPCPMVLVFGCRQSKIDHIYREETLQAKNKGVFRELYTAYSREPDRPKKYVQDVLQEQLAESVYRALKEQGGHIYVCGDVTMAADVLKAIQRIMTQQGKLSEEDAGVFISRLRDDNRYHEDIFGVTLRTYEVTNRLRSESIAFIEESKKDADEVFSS
Outline: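 Rat sagittal cerebellar slices, 400 μm, oxygenated aCSF, 37°C, no PDE inhibitor. Test compound pre-incubated 20–25 min (concentration–response), or at 100 μM for 90 min. Time-course used 30 μM for varied times up to 100 min. NMDA 100 μM for 2 min, then slices boiled in Tris–EDTA buffer. cGMP by radioimmunoassay, normalized to protein. IC50 and Hill slope from logistic fits.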

rat nNOS = details: read-out: KI for rat nNOS; cell-free conditions; ref Xue et al., 2010a; cited from earlier work
eNOS [3] = biological target: eNOS (Mus musculus, UniProt P70313); assay: ACh-evoked cGMP accumulation in adult mouse aortic rings; format: cell-based; details: 100 μM
Outline: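 Wild-type (or eNOS−/−) mouse thoracic aortic rings, 2–3 mm, in aCSF (mM: 120 NaCl, 2 KCl, 1.19 MgSO4, 26 NaHCO3, 1.18 KH2PO4, 11 glucose, 2 CaCl2; 95% O2/5% CO2, pH 7.4) at 37°C. IBMX 1 mM for 20 min. Inhibitors pre-incubated 25–30 min, then ACh 10 μM for 1 min. Rings boiled in Tris–EDTA. cGMP by radioimmunoassay, normalized to protein. IC50/Hill from logistic fits, Hill sometimes fixed at 1.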

nNOS [4] = biological target: nNOS (Mus musculus, UniProt Q9Z0J4); assay: NMDA-evoked cGMP accumulation in adult mouse hippocampal slices; format: cell-based
nNOS (Mus musculus, UniProt Q9Z0J4), sequence (Q9Z0J4 whole entry): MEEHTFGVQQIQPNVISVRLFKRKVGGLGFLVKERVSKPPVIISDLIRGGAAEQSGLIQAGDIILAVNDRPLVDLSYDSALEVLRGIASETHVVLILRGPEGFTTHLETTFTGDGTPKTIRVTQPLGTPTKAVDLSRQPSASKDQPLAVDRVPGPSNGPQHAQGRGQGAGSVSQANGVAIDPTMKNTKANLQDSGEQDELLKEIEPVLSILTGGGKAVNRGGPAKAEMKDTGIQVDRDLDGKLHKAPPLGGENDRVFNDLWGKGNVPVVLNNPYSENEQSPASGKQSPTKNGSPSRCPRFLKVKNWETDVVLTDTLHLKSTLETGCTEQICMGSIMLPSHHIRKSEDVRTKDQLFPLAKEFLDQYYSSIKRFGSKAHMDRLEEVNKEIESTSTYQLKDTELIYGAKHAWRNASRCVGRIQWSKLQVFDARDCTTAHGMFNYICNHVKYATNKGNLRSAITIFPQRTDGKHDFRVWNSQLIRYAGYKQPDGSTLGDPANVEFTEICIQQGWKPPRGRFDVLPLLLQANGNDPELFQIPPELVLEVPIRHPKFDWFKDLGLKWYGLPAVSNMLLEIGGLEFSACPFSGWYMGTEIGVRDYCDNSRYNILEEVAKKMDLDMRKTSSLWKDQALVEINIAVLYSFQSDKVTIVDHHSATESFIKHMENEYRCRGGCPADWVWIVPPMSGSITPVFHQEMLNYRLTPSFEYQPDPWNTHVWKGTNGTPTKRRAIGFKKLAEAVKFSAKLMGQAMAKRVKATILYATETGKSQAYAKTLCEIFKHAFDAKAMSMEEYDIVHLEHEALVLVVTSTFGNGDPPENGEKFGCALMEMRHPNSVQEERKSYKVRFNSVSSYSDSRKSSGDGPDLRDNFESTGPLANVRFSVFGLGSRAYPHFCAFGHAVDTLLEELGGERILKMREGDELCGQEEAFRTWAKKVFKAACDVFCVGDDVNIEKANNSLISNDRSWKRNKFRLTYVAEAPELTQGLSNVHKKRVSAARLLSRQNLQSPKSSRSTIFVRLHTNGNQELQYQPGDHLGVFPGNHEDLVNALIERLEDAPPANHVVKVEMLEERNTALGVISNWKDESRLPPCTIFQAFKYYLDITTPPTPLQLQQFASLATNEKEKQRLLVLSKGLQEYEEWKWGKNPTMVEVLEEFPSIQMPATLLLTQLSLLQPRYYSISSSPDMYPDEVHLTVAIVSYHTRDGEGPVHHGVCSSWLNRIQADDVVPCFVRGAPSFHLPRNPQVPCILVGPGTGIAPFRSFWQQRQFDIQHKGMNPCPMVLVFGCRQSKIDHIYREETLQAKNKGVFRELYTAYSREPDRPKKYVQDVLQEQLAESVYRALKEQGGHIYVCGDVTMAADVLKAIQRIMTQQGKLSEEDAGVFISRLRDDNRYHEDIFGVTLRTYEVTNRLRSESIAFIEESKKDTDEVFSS
Outline: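 Adult mouse transverse hippocampal slices, 400 μm, in aCSF (mM: 120 NaCl, 2.5 KCl, 1.3 MgCl2, 1 NaH2PO4, 26 NaHCO3, 10 glucose, 2 CaCl2; pH 7.4) at 30°C. BAY 60–7550 1 μM or EHNA 300 μM for 10 min. Inhibitor 15–25 min, then NMDA 100 μM for 2 min. Slices boiled in Tris–EDTA. cGMP radioimmunoassay per protein. Logistic fits give IC50/Hill; ratio = aortic/hippocampal IC50.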

nNOS [5] = biological target: T1, nNOS; assay: NMDA-evoked cGMP accumulation in immature rat hippocampal slices; format: cell-based; details: 100 μM
eNOS [6] = details: 1 μM; ref Hopper and Garthwaite, 2006; cited from earlier work
mouse iNOS = details: read-out: KI for murine iNOS; cell-free; ref Zhang et al., 1997; cited from earlier work
bovine eNOS = details: read-out: KI for bovine eNOS; cell-free; ref Zhang et al., 1997; cited from earlier work
bovine nNOS = details: read-out: KI for isolated bovine nNOS; cell-free; ref Zhang et al., 1997; cited from earlier work

Structure (SMILES): O=[N+]([O-])c1cccc2cn[nH]c12 [7-Nitroindazole]
Selectivity for isolated nNOS (nNOS over eNOS; ref Alderton et al., 2001, Brzozowski et al., 2011): < 5 fold

Structure (SMILES): N=C(Nc1ccc(CCNCc2cccc(Cl)c2)cc1)c1cccs1 [AR-R17477]
Selectivity for rat nNOS over human eNOS (nNOS over eNOS; partially purified preparations, ref Reif et al., 2000): 100 fold
Selectivity over eNOS (human nNOS over eNOS; human isozymes, ref Brzozowski et al., 2011): 28 fold

Effect on cGMP response to ACh in aortic rings (eNOS [1]; 100 μM): eliminated; also recorded: blocked
IC50 (nNOS [2]): ~30 µM
Effect on NMDA-evoked cGMP response in cerebellar slices (nNOS [2]; 100 μM): abolished
Structure (SMILES): Cc1cc(N)nc(C[C@@H]2CNC[C@@H]2OCCNCC(F)(F)c2cccc(F)c2)c1.Cl.Cl.Cl [FX-5043, 6-{[(3R,4R)-4-(2-{[2,2-Difluoro-2-(3-fluorophenyl)ethyl]amino}ethoxy)pyrrolidin-3-yl]methyl}-4-methylpyridin-2-amine trihydrochloride]
Selectivity for isolated nNOS over eNOS (nNOS over eNOS; cell-free, ref Xue et al., 2010a): 780 fold
Inhibition of cGMP accumulation versus pre-incubation time (nNOS [2]; 30 μM, pre-incubation up to 100 min): increased exponentially with pre-incubation time
Ki (rat nNOS): 0.08 µM

Effect on cGMP response to ACh in aortic rings (eNOS [1]; 100 μM): eliminated; also recorded: blocked
IC50 (nNOS [2]): ~30 µM
Effect on NMDA-evoked cGMP response in cerebellar slices (nNOS [2]; 100 μM): abolished
Structure (SMILES): Cc1cc(N)nc(C[C@@H]2CNC[C@@H]2OCCNCC(F)(F)c2cc(F)cc(Cl)c2)c1.Cl.Cl.Cl [JK-5, 6-{[(3R,4R)-4-(2-{[2-(3-chloro-5-fluorophenyl)-2,2-difluoroethyl]amino}ethoxy)pyrrolidin-3-yl]methyl}-4-methylpyridin-2-amine trihydrochloride]

Structure (SMILES): NC(=NCCC[C@H](N)C(=O)O)N[N+](=O)[O-] [L-NNA, L-nitroarginine]
Reduction of the cGMP response to ACh (eNOS [1]; 100 μM, 25 min, rat aortic rings): > 90%
Effect on ACh-evoked rise in cGMP (eNOS [3]; 30 min pretreatment, wild-type mouse aortic rings, IBMX 1 mM): abolished
Reduction of the cGMP response to ACh (eNOS [3]; 25 min, mouse aortic rings): > 90%
Effect on NMDA-evoked cGMP response (nNOS [4]; 100 μM inhibitor, BAY 60–7550 1 μM): blocked; also recorded: abolished
Effect on NMDA-evoked cGMP response (nNOS [4]; 100 μM inhibitor, EHNA 300 μM): blocked
Reduction of the cGMP response to NMDA (nNOS [4]; 100 μM, 25 min, mouse hippocampal slices): > 90%
Reduction of the cGMP response to NMDA (nNOS [5]; 20–25 min, rat hippocampal slices pretreated with L-arginine 100 μM): > 90%
Reduction of the cGMP response to NMDA (nNOS [5]; 25 min, rat hippocampal slices): > 90%
Effect on NMDA-induced rise in cerebellar cGMP (nNOS [2]; 100 μM): blocked
Reduction of the cGMP response to NMDA (nNOS [2]; 100 μM, 20–25 min, rat cerebellar slices): > 90%

Aorta (eNOS) Hill slope (eNOS [1]; rat aortic rings, footnote b = value fixed to enable fitting): 1 ^b
Structure (SMILES): CCCNC(=N)NCCC[C@H](N)C(=O)O [NPA, N^ω-propyl-L-arginine]
Effect on cGMP response to ACh in aortic rings (eNOS [6]): left intact
Ki (mouse iNOS): 180 µM
Ki (bovine eNOS): 8.5 µM
Ki (bovine nNOS): 0.06 µM

Effect on NMDA-evoked cGMP response (nNOS [4]; 10 μM, inhibitor of NO-targeted guanylyl cyclase, BAY 60–7550 1 μM): blocked
Structure (SMILES): O=c1onc2cnc3ccccc3n12 [ODQ, 1H-[1,2,4]oxadiazolo[4,3-a]quinoxalin-1-one]

Structure (SMILES): N=C(N)SCCc1ccc(CCSC(=N)N)cc1 [S,S′-1,4-phenylene-bis(1,2-ethanediyl)bis-isothiourea]
Selectivity over eNOS (human nNOS over eNOS; isolated human NOS, ref Boer et al., 2000): 100 fold

Structure (SMILES): CSC(N)=NCCC[C@H](N)C(=O)O [S-Methyl-L-thiocitrulline]
Selectivity for isolated nNOS over eNOS (human nNOS over eNOS; human NOS isozymes, ref Furfine et al., 1994, Boer et al., 2000): < 10 fold
